In ChEMBL document CHEMBL2016446, “Trivalent ultrashort lipopeptides are potent pH dependent antifungal agents” (J Med Chem, 2012):
In brackets after ≈: the same amount, converted by molar mass. One block for each compound: values may come before it. Activity calls are given as the source filed them. No cut-off for these calls is given here.

How the values were obtained:
Aspergillus fumigatus [1] = experiment: Antifungal activity against Aspergillus fumigatus Af293 infected in immunocompromized ICR mouse assessed as survival rate at 4.5 mg/kg, at pH 5.5 it administered on day 1, 4, 7 and 11 monitored for 28 days relative to control; type: functional; details: route endotracheal
Summary of the method: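 Six-week-old female ICR mice immunocompromised with cortisone acetate (150 mg/kg in PBS/0.1% Tween 80, s.c.) 4 days before treatment, on day of first treatment, and 2 and 4 days after. A. fumigatus lung infection on day 1. Lipopeptide given i.t. at 4.5 mg/kg (50 μL, pH 5.5) on days 1, 4, 7 and 11. Controls: saline, amphotericin B 1 mg/kg i.p. Survival followed 28 days; n = 9–10.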

Aspergillus fumigatus [2] = experiment: Induction of membrane damage in Aspergillus fumigatus at 1.56 to 100 uM at pH 7.5 by Sytox green-based fluorescence assay; type: functional, organism-based
Summary of the method: (§1)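 A. fumigatus at 2 × 10^3 CFU/mL in RPMI/MOPS (pH 7.4 or 5.5) was grown 20 h at 35 °C. Sytox green was added at 0.2 μM final in sodium phosphate buffer (pH 5.5 or 7.5) for 15 min. Peptides were then added at 100–1.56 μM final. Fluorescence (ex 485/em 530 nm) was read after 1 h.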

Escherichia coli [3] = experiment: Antibacterial activity against Escherichia coli ATCC D21 after 18 to 20 hrs at pH 7.5; type: functional, organism-based
Summary of the method: (§2)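 Broth microdilution in LB: bacterial suspension at 10^6 CFU/mL mixed 1:1 with serial 2-fold peptide dilutions, made from a 1 mg/mL aqueous stock. Strains were E. coli ATCC D21 and S. aureus ATCC 6538P. MIC was the lowest concentration with no growth after 18–20 h. Values are averages of duplicate experiments.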

Aspergillus fumigatus [4] = experiment: Induction of membrane depolarization in Aspergillus fumigatus at 1.56 to 100 uM at pH 5.5 by DiSC3(5)-based fluorescence assay; type: functional, organism-based
Summary of the method: (§3)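 A. fumigatus was pregrown 20 h at 35 °C from 2 × 10^3 CFU/mL in RPMI/MOPS (pH 7.4 or 5.5). Cells were loaded with DiSC3(5) at 0.2 μM final in sodium phosphate buffer (pH 5.5 or 7.5) for 15 min. Peptides were added at 1.56–100 μM final, and fluorescence (ex 640/em 660 nm) was read after 1 h.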

Staphylococcus aureus [5] = experiment: Antibacterial activity against Staphylococcus aureus ATCC 6538P after 18 to 20 hrs at pH 7.5; type: functional, organism-based; summary of the method: as §2
Aspergillus fumigatus [6] = experiment: Induction of membrane damage in Aspergillus fumigatus at 1.56 to 100 uM at pH 5.5 by Sytox green-based fluorescence assay; type: functional, organism-based; summary of the method: as §1
Escherichia coli [7] = experiment: Antibacterial activity against Escherichia coli ATCC D21 after 18 to 20 hrs at pH 5.5; type: functional, organism-based; summary of the method: as §2
Staphylococcus aureus [8] = experiment: Antibacterial activity against Staphylococcus aureus ATCC 6538P after 18 to 20 hrs at pH 5.5; type: functional, organism-based; summary of the method: as §2
Aspergillus fumigatus [9] = experiment: Induction of membrane depolarization in Aspergillus fumigatus at 1.56 to 100 uM at pH 7.5 by DiSC3(5)-based fluorescence assay; type: functional, organism-based; summary of the method: as §3
Aspergillus fumigatus [10] = experiment: Antifungal activity against Aspergillus fumigatus Af293 infected in immunocompromized ICR mouse assessed as reduction in fungal load in spleen at 4.5 mg/kg, at pH 5.5 it administered on day 1 and 4 measured after 5 days post infection (reference value: 10 to 140 CFU); type: functional; details: route endotracheal
Candida albicans [11] = experiment: Antifungal activity against Candida albicans ATCC 10231 after 48 hrs at pH 5.5; type: functional; details: ATCC 10231, 48 h
Summary of the method: (§4)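 The method followed CLSI M38-A2 (Aspergillus) or M27-A3. Medium was RPMI 1640 with 0.165 M MOPS and L-glutamine, without NaHCO3, at pH 5.5 or 7.5. Inoculum of 2 × 10^3 CFU/mL was mixed 1:1 with serial 2-fold peptide dilutions. Incubation was at 35 °C: 48 h for A. fumigatus and C. albicans, 72 h for C. neoformans. MIC was read by eye as no growth. Values are averages of duplicates.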

[12] = Stability of the compound at 1 ug/uL after 2 hrs by RP-HPLC analysis in presence of proteinase K; type: ADME; details: proteinase K; read-out: Stability
Summary of the method: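 Peptide at 1 μg/μL in PBS (400 μL) mixed with 8 μL proteinase K solution (5 μg/μL; 2% DMSO final). Intact peptide quantified by RP-HPLC on a C4 column, 0.1% TFA water/acetonitrile, 10–90% B over 40 min. Measured against a peptide injection taken before enzyme addition. Melittin served as enzyme-activity control.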

Aspergillus fumigatus [13] = experiment: Antifungal activity against Aspergillus fumigatus ATCC 26430 after 48 hrs at pH 7.5; type: functional; details: ATCC 26430, 48 h; summary of the method: as §4
[14] = Ratio of LC50 for mouse RAW264.7 cells to MIC for Aspergillus fumigatus ATCC 26430; type: functional
Summary of the method: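 LC50: RAW264.7 macrophages in supplemented DMEM, 2 × 10^5 cells/well overnight, then peptide at 3.12–200 μM for 16 h. Viability read by XTT; LC50 from dose–response curves. MIC: CLSI M38-A2 broth microdilution, 2 × 10^3 CFU/mL A. fumigatus ATCC 26430 in RPMI 1640/0.165 M MOPS (pH 5.5 or 7.5). Serial 2-fold dilutions, 35 °C for 48 h, growth scored visually. In vitro values are means of duplicates.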

RAW264.7 = experiment: Cytotoxicity against mouse RAW264.7 cells at 200 uM after 16 hrs by XTT assay; type: cell-based; details: raw264.7, 16 h
Summary of the method: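 RAW264.7 macrophages were grown in DMEM with 10% FBS, L-glutamine, pyruvate and nonessential amino acids at 37 °C, 5% CO2. Cells were seeded at 2 × 10^5 per well overnight, then exposed to peptides at 3.12–200 μM for 16 h. Medium was replaced with fresh medium plus XTT reagent. LC50 was taken from dose–viability curves.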

Aspergillus fumigatus [15] = experiment: Antifungal activity against Aspergillus fumigatus ATCC 26430 after 48 hrs at pH 5.5; type: functional; details: ATCC 26430, 48 h; summary of the method: as §4
Cryptococcus neoformans [16] = experiment: Antifungal activity against Cryptococcus neoformans ATCC MYA422 after 72 hrs at pH 7.5; type: functional; details: ATCC MYA422, 72 h; summary of the method: as §4
Mus musculus [17] = experiment: Toxicity in immunocompromized ICR mouse assessed as visible signs of toxicity at 9 mg/kg, at pH 5.5 it administered on day 1, 4, 7 and 11 monitored for 28 days; type: organism-based; design: dose 9 mg/kg, route endotracheal; details: in vivo, inhaled_or_intranasal, pH 5.5, 9 mg/kg, 672 h
Summary of the method: (§5)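 Six-week-old female ICR mice (n = 5) were immunosuppressed with cortisone acetate (150 mg/kg in PBS/0.1% Tween 80, s.c.) 4 days before the first dose, on that day, and 2 and 4 days after. Peptide in saline at pH 5.5 was given i.t. on days 1, 4, 7 and 11. Survival, weight, appearance and behaviour were followed for 28 days.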

Aspergillus fumigatus [18] = experiment: Antifungal activity against Aspergillus fumigatus Af293 infected in immunocompromized ICR mouse assessed as reduction in fungal load in kidney at 4.5 mg/kg, at pH 5.5 it administered on day 1 and 4 measured after 5 days post infection (reference value: 20 to 5400 CFU); type: functional; details: route endotracheal
Candida albicans [19] = experiment: Antifungal activity against Candida albicans ATCC 10231 after 48 hrs at pH 7.5; type: functional; details: ATCC 10231, 48 h; summary of the method: as §4
[20] = Toxicity in human RBC assessed as hemolytic activity at 125 uM at pH 7.5 after 60 mins by spectrophotometry; type: cell-based; details: erythrocyte, pH 7.5, 1 h
Summary of the method: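 Human erythrocytes (4% final) were incubated with peptide in PBS for 60 min at 37 °C. Hemoglobin release was read as supernatant absorbance at 540 nm. PBS alone served as the 0% reference and 1% Triton as the 100% reference. Values are averages of duplicates.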

Cryptococcus neoformans [21] = experiment: Antifungal activity against Cryptococcus neoformans ATCC MYA422 after 72 hrs at pH 5.5; type: functional; details: ATCC MYA422, 72 h; summary of the method: as §4
Aspergillus fumigatus [22] = experiment: Antifungal activity against Aspergillus fumigatus Af293 infected in immunocompromized ICR mouse assessed as reduction in fungal load in lung at 4.5 mg/kg, at pH 5.5 it administered on day 1 and 4 measured after 5 days post infection (reference value: 80 to 12920 CFU); type: functional; details: route endotracheal
Mus musculus [23] = experiment: Toxicity in immunocompromized ICR mouse assessed as weight loss at 9 mg/kg, at pH 5.5 it administered on day 1, 4, 7 and 11 monitored for 28 days; type: organism-based; design: dose 9 mg/kg, route endotracheal; details: in vivo, inhaled_or_intranasal, pH 5.5, 9 mg/kg, 672 h; summary of the method: as §5

SMILES: CCCCCCCCCCCCCC(=O)N[C@@H](Cc1c[nH]cn1)C(=O)N[C@@H](Cc1c[nH]cn1)C(=O)N1CCCN(C(=O)[C@H](Cc2c[nH]cn2)NC(=O)[C@H](Cc2c[nH]cn2)NC(=O)CCCCCCCCCCCCC)Cc2cc(cc(C(N)=O)c2)CN(C(=O)[C@H](Cc2c[nH]cn2)NC(=O)[C@H](Cc2c[nH]cn2)NC(=O)CCCCCCCCCCCCC)CCC1 [listing 1 of 3 here]
survival at 4.5 mg/kg (Aspergillus fumigatus [1]): 55%

SMILES: CCCCCCCCCCCCCC(=O)N[C@@H](Cc1c[nH]cn1)C(=O)N[C@@H](Cc1c[nH]cn1)C(=O)N1CCCN(C(=O)[C@H](Cc2c[nH]cn2)NC(=O)[C@H](Cc2c[nH]cn2)NC(=O)CCCCCCCCCCCCC)Cc2cc(cc(C(N)=O)c2)CN(C(=O)[C@H](Cc2c[nH]cn2)NC(=O)[C@H](Cc2c[nH]cn2)NC(=O)CCCCCCCCCCCCC)CCC1 [listing 2 of 3 here]
Activity (Aspergillus fumigatus [2]): inactive | Activity (Escherichia coli [3]): inactive | Activity (Aspergillus fumigatus [4]): Active | Activity (Staphylococcus aureus [5]): inactive | Activity (Aspergillus fumigatus [6]): inactive | Activity (Escherichia coli [7]): inactive | Activity (Staphylococcus aureus [8]): inactive | Activity (Aspergillus fumigatus [9]): Active

SMILES: CCCCCCCCCCCCCC(=O)N[C@@H](Cc1c[nH]cn1)C(=O)N[C@@H](Cc1c[nH]cn1)C(=O)N1CCCN(C(=O)[C@H](Cc2c[nH]cn2)NC(=O)[C@H](Cc2c[nH]cn2)NC(=O)CCCCCCCCCCCCC)Cc2cc(cc(C(N)=O)c2)CN(C(=O)[C@H](Cc2c[nH]cn2)NC(=O)[C@H](Cc2c[nH]cn2)NC(=O)CCCCCCCCCCCCC)CCC1 [listing 3 of 3 here]
CFU (Aspergillus fumigatus [10]): 20 | MIC (Candida albicans [11]): > 100 µM | remaining at 2 h, 1 ug/uL [12]: 80% | MIC (Aspergillus fumigatus [13]): > 100 µM | Ratio [14]: 64 | Activity (RAW264.7): Non-toxic | MIC (Aspergillus fumigatus [15]): 3.12 µM (≈ 5.4 µg/mL) | MIC (Cryptococcus neoformans [16]): > 100 µM | Activity (Mus musculus [17]): Non-toxic | CFU (Aspergillus fumigatus [18]): 70 | MIC (Candida albicans [19]): > 100 µM | Activity [20]: Non-toxic | MIC (Cryptococcus neoformans [21]): 3.12 µM (≈ 5.4 µg/mL) | CFU (Aspergillus fumigatus [22]): 40 | Activity (Mus musculus [23]): Non-toxic

MIC (Candida albicans [11]): > 100 µM | MIC (Aspergillus fumigatus [13]): > 100 µM | MIC (Aspergillus fumigatus [15]): > 100 µM | MIC (Cryptococcus neoformans [16]): > 100 µM | MIC (Candida albicans [19]): > 100 µM | MIC (Cryptococcus neoformans [21]): > 100 µM
SMILES: CCCCCC(=O)N[C@@H](Cc1cnc[nH]1)C(=O)N[C@@H](Cc1cnc[nH]1)C(=O)N1CCCN(C(=O)[C@H](Cc2cnc[nH]2)NC(=O)[C@H](Cc2cnc[nH]2)NC(=O)CCCCC)Cc2cc(cc(C(N)=O)c2)CN(C(=O)[C@H](Cc2cnc[nH]2)NC(=O)[C@H](Cc2cnc[nH]2)NC(=O)CCCCC)CCC1
Activity (Aspergillus fumigatus [2]): inactive | Activity (Escherichia coli [3]): inactive | Activity (Aspergillus fumigatus [4]): inactive | Activity (Staphylococcus aureus [5]): inactive | Activity (Aspergillus fumigatus [6]): inactive | Activity (Escherichia coli [7]): inactive | Activity (Staphylococcus aureus [8]): inactive | Activity (Aspergillus fumigatus [9]): inactive
